According to the EternaBench riboswitch data:

Test system: MS2 coat protein
Assay: apparent Kd, MS2 coat protein; higher = weaker binding; RNA-MaP array; FMN 200 µM where present
Summary of the method: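 Designs were transcribed by stalled E. coli RNA polymerase on Illumina sequencing-chip clusters. They were titrated with SNAP-549-labelled MS2 coat protein from 0.7 or 1.5 nM, doubling to 3 µM, in 100 mM Tris-HCl pH 7.5, 80 mM KCl, 4 mM MgCl2, BSA, DTT, yeast tRNA and Tween-20, without and then with constant ligand. The apparent Kd is the median of filtered per-cluster fits after normalisation of green signal to red-channel RNA signal and control-cluster median Fmax.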

[1] = designed as: OFF switch for flavin mononucleotide, no ligand
[2] = ligand present: flavin mononucleotide, designed as: OFF switch for flavin mononucleotide
[3] = designed as: ON switch for flavin mononucleotide, no ligand
[4] = ligand present: flavin mononucleotide, designed as: ON switch for flavin mononucleotide

## UAAAAGUGAGGAUAUCCAAUAUAUGACAUGAGGAUCACCCAUGUUUCCACUCGUACCUCCGGAGAAGGCACAAAGU
[1]
  apparent Kd: 29.5 nM
[2]
  apparent Kd: 28.5 nM

## CAGGGUUCGUGAAUAAGCUAGCUUCGAGAAGGGCCACAUGAGGAUCACCCAUGUCAGCGAAAACGGCAGGAUAUCGAGGGUGAG
[3]
  apparent Kd: 147 nM
[4]
  apparent Kd: 48.4 nM

## CAUUAAUUGAUUAUUGUAUUUAUACAGGAUAUGUAACAUGAGGAUCACCCAUGUAUACAUGGGAAACAGAAGGGUAUUUAAAGA
[1]
  apparent Kd: 34.7 nM
[2]
  apparent Kd: 25.3 nM

## GUUCUUCCUGUAAGGAUAUCCAUGUAUCAAUUUAUGGAGAAGGUACAUGAGGAUCACCCAUGUCACCCGCGUUA
[1]
  apparent Kd: 20.9 nM
[2]
  apparent Kd: 50.7 nM

## UUUUUUUACUAGGAUAUCAGAGUCGAAAGACUCUGAGAAGGAGUAACAUGAGGAUCACCCAUGUGUCCUUUUUU
[1]
  apparent Kd: 20.1 nM
[2]
  apparent Kd: 49.3 nM

## AAAAGGUCAGGAUAUGCGAGCGGCAGGGAGGCAGGUCGGUGGCAGAAGGGACAUGAGGAUCACCCAUGUUAAAA
[1]
  apparent Kd: 35 nM
[2]
  apparent Kd: 34.1 nM

## UGAUCUUUUGUUAGGAUAUGCUGUUUUUUUUUUCAGCAGAAGGGACAUGAGGAUCACCCAUGUUUUGUCAUAAA
[1]
  apparent Kd: 12.4 nM
[2]
  apparent Kd: 24.9 nM

## CAGUACUGAGGAUAUACAUGAGGAUCACCCAUGUGUCCCGGCUAGGAAACUAGCAAAAGUAGAAGGCAGUACUG
[1]
  apparent Kd: 24 nM
[2]
  apparent Kd: 516 nM

## CUCAGACAUGAGGAUCACCCAUGUUAGGAUAUAUAAAAGAGCGGCAGAGCGCUCUUCCAUAGAAGGAGCAGUGU
[1]
  apparent Kd: 27.2 nM
[2]
  apparent Kd: 27.7 nM

## UUGAAUUAAAAGGAUAUGGGAGUCGAUAGACACCCAGAAGGUUUAACAUGAGGAUCACCCAUGUGUCCUAUCAA
[1]
  apparent Kd: 23.1 nM
[2]
  apparent Kd: 31.4 nM

## GACGAGUGAGGAUAUGGUGAGUAGUGCCUGAGCGCUGCUCACCAGAAGGCACAUGAGGAUCACCCAUGUAUGUC
[1]
  apparent Kd: 13.5 nM
[2]
  apparent Kd: 17.6 nM

## UUAGUCAUGUUAGGAUAUCCGAUGCGAAGCGUUGGAGAAGGAACAUGAGGAUCACCCAUGUUCUGCGUCUGAGUACAGAUGCUA
[1]
  apparent Kd: 29.6 nM
[2]
  apparent Kd: 123 nM

## AAGAAGUCAGGAUAUCCUGCUCGUCACUUGCGUGAUGAGUAGGAGAAGGGACAUGAGGAUCACCCAUGUAAAGG
[1]
  apparent Kd: 137 nM
[2]
  apparent Kd: 267 nM

## AUGCUUAUCGAAGGAUAUGGUUACAUGAGGAUCACCCAUGUUAUGAUUGGUUACUUGUUUAGUUUCCAGAAGGUCGAUUAGUUA
[1]
  apparent Kd: 58.8 nM
[2]
  apparent Kd: 225 nM

## CGGCAUCAUGUAGGAUAUGCGUGGCGAAGCUAUGCAGAAGGACAUGAGGAUCACCCAUGUCUUAGCUAGCGUACUAGCUUGCCG
[1]
  apparent Kd: 6.24 nM
[2]
  apparent Kd: 16.6 nM

## GCCCGGCCCGGGCCCACGGCAUCACAGGAUAUGCCGAUCACAUGAGGAUCACCCAUGUCAACUCCGCAGAAGGGUGAUAUCGUG
[3]
  apparent Kd: 322 nM
[4]
  apparent Kd: 33.2 nM

## UAAGAAGCACUCGGAACCGGACAAUGAGAAGGCCACGCACAUGAGGAUCACCCAUGUAAAGCUAUGGAGGAUAUCAUGAUGGAA
[3]
  apparent Kd: 80.9 nM
[4]
  apparent Kd: 8.71 nM

## AAGGCGUCAGGAUAUCCAAUAUAUGACAUGAGGAUCACCCAUGUUUCCACUCGUACCUCCGGAGAAGGGACGAAUA
[1]
  apparent Kd: 29.1 nM
[2]
  apparent Kd: 27.5 nM

## CCUGGCUUAGGAUAUACAGGAACCGAGAACCCGGAAGUGAAACAUGAGGAUCACCCAUGUAGAAGGAAGAAAGC
[1]
  apparent Kd: 26.8 nM
[2]
  apparent Kd: 23.1 nM

## CCUCUGUUAGGAUAUCAAACACUAUCUGCUCCAGAGUUAAGUGAGAAGGGACAUGAGGAUCACCCAUGUAAAAU
[1]
  apparent Kd: 26.9 nM
[2]
  apparent Kd: 33.7 nM

## CAGGUAGACUGAGGAUAUACAAUAAGACCUAGUCUAUCUAGGUCAAUCACAUGAGGAUCACCCAUGUAGAAGGCAGUCUGCCUG
[1]
  apparent Kd: 17.3 nM
[2]
  apparent Kd: 36.2 nM

## AUAAAACAAAACCACACAUGAGGAUCACCCAUGUCAAGAUUACAGGAUAUCCAGCAGAGAUGCAUGGAGAAGGGUGAUCCCAAA
[3]
  apparent Kd: 37.1 nM
[4]
  apparent Kd: 56.5 nM

## UGAUCUUUUGUUAGGAUAUGCUGGGUUUUUUCUCAGCAGAAGGGACAUGAGGAUCACCCAUGUUCUCUCUUUUU
[1]
  apparent Kd: 9.49 nM
[2]
  apparent Kd: 11.6 nM

## GUAGCAUGCCAAGGAUAUUCAUAUAGUAGGCAAACAUGAGGAUCACCCAUGUAAUGAUAGCAGUGGGAGAAGGUGGGAUGCUAC
[3]
  apparent Kd: 47.5 nM
[4]
  apparent Kd: 22.2 nM

## CUAAAUCAUGUAGGAUAUGCAUGGCGAAGCUACGCAGAAGGACAUGAGGAUCACCCAUGUCAGAACGUCUGCGUUCAGACGUUG
[1]
  apparent Kd: 17.7 nM
[2]
  apparent Kd: 58 nM

## AUAGAAAGAUUAAUAUGAUUACAUGAGGAUCACCCAUGUAUAAAGGAUAUCGACGUCAAUGACGUCGAGAAGGUUAUACAUAAU
[1]
  apparent Kd: 24.2 nM
[2]
  apparent Kd: 84 nM

## GGCUCAGUGACAUGAGGAUCACCCAUGUGGCUCAUUCAACGCAGAAGGCACAAGGGAACACCUCGUGAGGAUAUGCAAGUAGAC
[3]
  apparent Kd: 367 nM
[4]
  apparent Kd: 36.7 nM

## ACAUACAUUCGAGGAUAUCGGUGAUUAAUUUUACGAGAAGGCGAUAAAAGAUAUAAAAUUUUAGACAUGAGGAUCACCCAUGUA
[3]
  apparent Kd: 28.6 nM
[4]
  apparent Kd: 27.1 nM

## CAGCCCUGAGGAUAUCCCUCCUUGUACAUGAGGAUCACCCAUGUUCUCCUCUGGGCCUUGGGAGAAGGCAGAUCUC
[1]
  apparent Kd: 56.9 nM
[2]
  apparent Kd: 49.5 nM

## UAAUAAUAGUCAGGAUAUAGUUAUUAUAAUAUACUAGAAGGGACACAUGAGGAUCACCCAUGUUUUAUAAUUUGUAAUUUAAAU
[1]
  apparent Kd: 21.6 nM
[2]
  apparent Kd: 17.7 nM

## AAAAGAGUAGGAUAUCUGACGCGAAACAUGAGGAUCACCCAUGUAGGGCGGUCCUGCUUAAGAGAAGGGCUCAAAU
[1]
  apparent Kd: 99.6 nM
[2]
  apparent Kd: 230 nM

## AUGGUUGUCGAGGAUAUGCACCGGCUCGCUGACGCAGAAGGCGACACAUGAGGAUCACCCAUGUCGGUUCGCGU
[1]
  apparent Kd: 22.4 nM
[2]
  apparent Kd: 51.4 nM

## GGGUGACAUGAGGAUCACCCAUGUCAGGAUAUGGGUUUGGGCCCGAAAGGGCCCGGGCCCAGAAGGGACUGCCC
[1]
  apparent Kd: 50.9 nM
[2]
  apparent Kd: 96.4 nM

## ACGCAGAGAGGAUAUACAUGAGGAUCACCCAUGUAUAAACGCACUAACUCUCCUCACUGUAGAAGGCUCAUGCA
[1]
  apparent Kd: 11.7 nM
[2]
  apparent Kd: 20.4 nM

## UUACCCUCAGUAAGGAUAUCUUUAUCUGCUGAUAUAGAGAAGGUACAUGAGGAUCACCCAUGUGCGAUUGGGCU
[1]
  apparent Kd: 116 nM
[2]
  apparent Kd: 282 nM

## GUAGCAUACAGAGGAUAUUCAAAACCGGAAACGGACAUGAGGAUCACCCAUGUGGCGAAAGCCUGGGAGAAGGCUGAAUGCUAC
[3]
  apparent Kd: 28.6 nM
[4]
  apparent Kd: 14.2 nM

## UAAUCUCAGAUAGGAUAUAUAGGAUAACUUAAGACCUAACAUGAGGAUCACCCAUGUGAUUAUUCGUAGAAGGAUCAUUGAACA
[3]
  apparent Kd: 259 nM
[4]
  apparent Kd: 263 nM

## CAUACGUCAGGAUAUCUGAUGUCUAACUUCGGUUAGACAUCAGAGAAGGGACAUGAGGAUCACCCAUGUAUGAA
[1]
  apparent Kd: 118 nM
[2]
  apparent Kd: 130 nM

## AAAUAAGUUGCAGGAUAUUAUUUUUAAUAAAUAUAAGAAGGGCAACAAACCUCACAUGAGGAUCACCCAUGUACCCAUGUAUCU
[1]
  apparent Kd: 64.3 nM
[2]
  apparent Kd: 35.6 nM

## AAAACAUGAGGAUCACCCAUGUUUAGAUCGGUCGAUAGAAGUGAGGAUAUACGAAGUUAAGGCUGGUAGAAGGCACUGGGUACA
[3]
  apparent Kd: 39.8 nM
[4]
  apparent Kd: 33.3 nM

## UGGUACUACGGAGGAUAUCAUGUAGAUACAUGAGGAUCACCCAUGUCGAUGGAGACAUCGGAGAUUGAGAAGGCCGUAGUACCU
[3]
  apparent Kd: 610 nM
[4]
  apparent Kd: 29.4 nM

## CUCUUGUAAGGAUAUGCUGCUCGUCACGAAAGUGAUGAGUAGCAGAAGGUACAUGAGGAUCACCCAUGUAAAUA
[1]
  apparent Kd: 111 nM
[2]
  apparent Kd: 34.9 nM

## UUUGUUUAUGCAGGAUAUUGACUUUUAUUUCUACAAGAAGGGCAUUACAUGAGGAUCACCCAUGUCUACAUGUAUUUAACUAGU
[1]
  apparent Kd: 67.8 nM
[2]
  apparent Kd: 49.1 nM

## GGAUCGAGUGUGAGGAUAUGCUGGUCGUAAGAUCAGCAGAAGGCACAUGAGGAUCACCCAUGUGAAAACGGUCC
[1]
  apparent Kd: 24.7 nM
[2]
  apparent Kd: 164 nM

## GAUCGCCAUGUCAGGAUAUCUUGUAUACCCACGUUAGAGAAGGGACAUGAGGAUCACCCAUGUACCCUGGUUUU
[2]
  apparent Kd: 16.4 nM

## UAUAUAUAGUAAGGAUAUAUAUUUAUUUUAUAAAUAGAAGGUACAGACAUGAGGAUCACCCAUGUUAUAAUAUGGACAUGUGGA
[1]
  apparent Kd: 52.5 nM
[2]
  apparent Kd: 69.4 nM

## GAGUAGUUAAAAGGAUAUUGAUUAUUGUAGGAUCAAGAAGGUUUUAACAUGAGGAUCACCCAUGUAGGACUAUUCCUGUGUAUC
[3]
  apparent Kd: 16.5 nM
[4]
  apparent Kd: 14.8 nM

## CCCGCGAUGUCAGGAUAUAGUCGGAGGUGCAGACUAGAAGGGACAUGAGGAUCACCCAUGUGCGUGAAAAUUUGAAACCCAGGU
[1]
  apparent Kd: 46.5 nM
[2]
  apparent Kd: 164 nM

## UGGUACUAGGGAGGAUAUGGGAAGAUACAUGAGGAUCACCCAUGUUUAAGAAUGCCGAGAUGCAACUAGAAGGCCCUAGUACCU
[3]
  apparent Kd: 371 nM
[4]
  apparent Kd: 21.9 nM
